Source: publication PMC10913540 (Journal of medicinal chemistry, 2021)

Columns and labels:
X = X (Homo sapiens, UniProt P28074); experiment: In vitro proteasome activity assay, purified human 20S proteasome, Ac-WLA-AMC; type: biochemical
LMP7 = LMP7 (Homo sapiens, UniProt P28062); experiment: In-cellulo LMP7 inhibition in RPMI-8226/ABCB1 vs parental RPMI-8226 cells; type: cell-based; conditions: Supple. Table S1
How it was run: (§1)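 Lysates (14,000 g, 20 min, 4 °C; 5 μg protein) in 20 mM Tris-HCl, 0.5 mM EDTA, 0.035% SDS, pH 8.0, received Ac-PAL-AMC (LMP2) or Ac-ANW-AMC (LMP7), each at 100 μM. Fluorescence (ex 360/em 460 nm) was read every minute for 1 h. IC50s were compared between lines.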

ABCG2 = target: T1, ABCG2 (Homo sapiens, UniProt Q9UNQ0); experiment: ABCG2 interaction assay; type: cell-based; conditions: MDCKII/ABCG2 cells, PhA 1 μM; DB-60 (20) 2 or 5 μM, Ko143 0.2 μM
T1 sequence (Q9UNQ0 1-655): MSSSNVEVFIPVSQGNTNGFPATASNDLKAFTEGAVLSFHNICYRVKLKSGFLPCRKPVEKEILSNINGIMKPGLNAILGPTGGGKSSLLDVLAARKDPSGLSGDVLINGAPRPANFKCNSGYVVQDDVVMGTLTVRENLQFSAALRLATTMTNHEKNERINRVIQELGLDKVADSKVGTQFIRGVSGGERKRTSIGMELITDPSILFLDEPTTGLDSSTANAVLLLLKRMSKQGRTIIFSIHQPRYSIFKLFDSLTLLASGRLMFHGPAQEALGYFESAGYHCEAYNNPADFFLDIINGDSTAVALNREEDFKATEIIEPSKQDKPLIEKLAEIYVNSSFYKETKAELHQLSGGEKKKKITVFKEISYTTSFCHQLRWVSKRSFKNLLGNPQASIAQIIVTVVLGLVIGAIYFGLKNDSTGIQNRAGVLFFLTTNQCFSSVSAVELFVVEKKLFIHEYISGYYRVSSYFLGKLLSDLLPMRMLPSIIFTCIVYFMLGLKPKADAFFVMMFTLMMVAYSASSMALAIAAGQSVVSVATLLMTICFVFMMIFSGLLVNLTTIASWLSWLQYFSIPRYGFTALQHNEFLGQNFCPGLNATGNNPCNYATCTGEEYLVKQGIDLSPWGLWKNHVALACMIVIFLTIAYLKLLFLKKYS

[1] = In vitro metabolic stability in mouse whole blood; type: in vitro ADME; conditions: ICR mice, 1 μM, 0, 10 and 30 min, compared with YU102
How it was run: (§2)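 Matrices came from male 7-week-old ICR mice: whole blood with 25 IU/mL heparin, and liver homogenised in ice-cold PBS (2.5 mL/g). After pre-incubation at 37 °C, test compound was added to 1 μM final. Sampling was at 0, 10 and 30 min for blood and 0, 10 and 20 min for liver. […] Remaining drug was measured by LC-MS/MS.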

[2] = In vitro metabolic stability in mouse liver homogenates; type: in vitro ADME; conditions: ICR mice, 1 μM, 0, 10 and 20 min, compared with YU102
How it was run: as §2

IL-1α [3] = experiment: IL-1α release by LPS-activated BV-2 cells; type: cell-based, murine; conditions: LPS 1 μg/mL
How it was run: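 BV-2 microglia were stimulated with LPS (1 μg/mL). IL-1α in the culture supernatants was measured by sandwich ELISA. Supernatants and standards (seven serial twofold dilutions) sat overnight at 4 °C on capture-antibody plates, then went through detection antibody (1 h), avidin-HRP (30 min), substrate, and a 2N H2SO4 stop. A450 was read. Three technical replicates, SD shown.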

LMP2 [4] = target: LMP2 (Mus musculus, UniProt P28076); experiment: LMP2 activity in brain homogenates after single intravenous dosing; type: in vivo; conditions: ICR mice, single intravenous dosing 10 mg/kg, 1-hour post-dosing
Tg2576 mice = experiment: Morris water maze, probe trial and passive avoidance in Tg2576 mice; type: in vivo, mouse; conditions: 10 mg/kg twice weekly for 3 weeks
How it was run: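 Tg2576 mice (9-month-old, acclimatised one month) were injected with 10 mg/kg twice weekly for 3 weeks. Morris water maze training ran on days 1–5: hidden platform 1–1.5 cm below 25 ± 1 °C water, three 60-s trials daily from randomised starts. The probe trial on day 6 tracked swimming for 60 s and recorded time in the former platform quadrant by video. Student's t-test, n=5.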

IL-1α [5] = experiment: Serum IL-1α levels in Tg2576 mice; type: in vivo, mouse; conditions: 10 mg/kg twice weekly for 3 weeks, vs vehicle
How it was run: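 Serum from 9-month-old Tg2576 mice (dosed or vehicle) diluted 1:5, then incubated with IL-1α standards (seven serial twofold dilutions) on capture-antibody-coated plates for 2 h at room temperature. Five washes, detection antibody 1 h, avidin-HRP 30 min, five washes, substrate, stop with 2N H2SO4. Absorbance read at 450 nm; n=3.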

[6] = system: retinal pigment epithelium (RPE); experiment: RPE flat mounts, anti-β-catenin immunostaining; type: in vivo, mouse
How it was run: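 After behaviour testing, eyes from treated Tg2576 mice and from age-matched non-transgenic ICR mice were fixed in 4% paraformaldehyde (1 h, RT). Eyecups were dissected, retina removed, and RPE sheets permeabilised (0.2% Triton X-100, 15 min) and blocked (3% BSA, 1 h). Sheets were stained with anti-β-catenin (1:100, overnight 4 °C), then Alexa 555 secondary (1:1000, 2 h RT), and imaged by confocal microscopy. Images are representative of 3 independent replicates.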

[7] = Observation of overt toxicity during treatment; type: in vivo; conditions: Tg2576 or non-transgenic ICR mice during the test period
LMP2 [8] = target: T2, LMP2 (Homo sapiens, UniProt P28065); experiment: In-cellulo LMP2 inhibition in RPMI-8226/ABCB1 vs parental RPMI-8226 cells; type: cell-based; conditions: either cell line
How it was run: as §1

LMP2 [9] = target: T2, LMP2; experiment: In vitro proteasome activity assay, purified human 20S proteasome, Ac-PAL-AMC; type: biochemical; conditions: P3-proline substitution of 21, purified proteasome

| SMILES | IC50 (X) [µM] | LMP2 inhibitory potency compared with 21 (LMP2 [9]) | further results |
| --- | --- | --- | --- |
| CC(C)C[C@H](NC(=O)[C@@H]1Cc2ccc(cc2)OCCCCCCC(=O)N2CCC[C@H]2C(=O)N1)C(=O)[C@@]1(C)CO1 [compound 16, (1^2S,4S)-N-((S)-4-Methyl-1-((R)-2-methyloxiran-2-yl)-1-oxopentan-2-yl)-2,14-dioxo-7-oxa-3-aza-1(2,1)-pyrrolidina-6(1,4)-benzenacyclotetradecaphane-4-carboxamide] | > 10 |  |  |
| C[C@]1(C(=O)[C@H](Cc2ccccc2)NC(=O)[C@@H]2Cc3ccc(cc3)OCCCCCCCC(=O)N3CCC[C@H]3C(=O)N2)CO1 [compound 20, (1^2S,4S)-N-((S)-1-((R)-2-Methyloxiran-2-yl)-1-oxo-3-phenylpropan-2-yl)-2,15-dioxo-7-oxa-3-aza-1(2,1)-pyrrolidina-6(1,4)-benzenacyclopentadecaphane-4-carboxamide] |  |  | fold decrease of LMP7 inhibition, RPMI-8226/ABCB1 vs parental RPMI-8226 (LMP7): ~ 2 fold; inhibition of the ABCG2-mediated efflux of PhA (cellular accumulation of PhA) (ABCG2): no inhibition of the ABCG2-mediated efflux of PhA; metabolic stability in whole blood [1]: greater metabolic stability than YU102; stability in liver homogenates [2]: superior to YU102; release of IL-1α by LPS-activated microglial BV-2 cells (IL-1α [3]): decreased the release of IL-1α; inhibition of LMP2 activity in brain homogenates (LMP2 [4]): no appreciable inhibition of the LMP2 activity; probe trial: percentage of time spent in the target quadrant (Tg2576 mice; day 6, vs control): higher than control mice; passive avoidance test: step-through latency (Tg2576 mice; days 7-8, vs control): performed better in a fear-aggravated test (passive avoidance) than control mice; serum levels of IL-1α (IL-1α [5]): lower in Tg2576 mice receiving DB-60 (20) treatment than the control mice; RPE structure in Tg2576 mice ([6]; Tg2576 mice after behavior tests, anti-β-catenin staining): displayed the orderly structure; RPE structural integrity in non-transgenic ICR mice ([6]; age-matching non-transgenic ICR mice treated with DB-60 (20)): not affected; overt toxicity [7]: No sign of overt toxicity |
| C[C@]1(C(=O)[C@H](Cc2ccccc2)NC(=O)[C@@H]2COCCCCCC(=O)N3CCC[C@H]3C(=O)N2)CO1 [compound 25, (3S,15aS)-N-((S)-1-((R)-2-Methyloxiran-2-yl)-1-oxo-3-phenylpropan-2-yl)-1,11-dioxotetradecahydropyrrolo[2,1-f][1]oxa[4,7]diazacyclotridecine-3-carboxamide] | > 10 |  |  |
| CC(C)C[C@H](NC(=O)[C@@H]1COCCCCCC(=O)NCC(=O)N2CCC[C@H]2C(=O)N1)C(=O)[C@@]1(C)CO1 [compound 26, (3S,18aS)-N-((S)-4-Methyl-1-((R)-2-methyloxiran-2-yl)-1-oxopentan-2-yl)-1,11,14-trioxohexadecahydro-6H-pyrrolo[2,1-f][1]oxa[4,7,10]triazacyclohexadecine-3-carboxamide] | > 10 |  | LMP2 inhibition in RPMI-8226/ABCB1 and parental RPMI-8226 cells (LMP2 [8]): no LMP2 inhibition in either cell line |
| CC(C)C[C@H](NC(=O)[C@@H]1COCCCCCCC(=O)NCC(=O)N2CCC[C@H]2C(=O)N1)C(=O)[C@@]1(C)CO1 [compound 27, (3S,19aS)-N-((S)-4-Methyl-1-((R)-2-methyloxiran-2-yl)-1-oxopentan-2-yl)-1,12,15-trioxooctadecahydropyrrolo[2,1-f][1]oxa[4,7,10]triazacycloheptadecine-3-carboxamide] | > 10 |  | LMP2 inhibition in RPMI-8226/ABCB1 and parental RPMI-8226 cells (LMP2 [8]): no LMP2 inhibition in either cell line |
| CC(C)C[C@H](NC(=O)[C@@H]1COCCCCCC(=O)N2C[C@H](F)C[C@H]2C(=O)N1)C(=O)[C@@]1(C)CO1 [compound 32, (3S,14S,15aS)-14-Fluoro-N-((S)-4-methyl-1-((R)-2-methyloxiran-2-yl)-1-oxopentan-2-yl)-1,11-dioxotetradecahydropyrrolo[2,1-f][1]oxa[4,7]diazacyclotridecine-3-carboxamide] | > 10 | substantial decrease in the LMP2 inhibitory potency |  |
| CC(C)C[C@H](NC(=O)[C@@H]1COCCCCCC(=O)N2CC(F)(F)C[C@H]2C(=O)N1)C(=O)[C@@]1(C)CO1 [compound 33, (3S,15aS)-14,14-Difluoro-N-((S)-4-methyl-1-((R)-2-methyloxiran-2-yl)-1-oxopentan-2-yl)-1,11-dioxotetradecahydropyrrolo[2,1-f][1]oxa[4,7]diazacyclotridecine-3-carboxamide] | > 10 | LMP2 inhibitory potency similar to 21 |  |
| CC(C)C[C@H](NC(=O)[C@@H]1COCCCCCC(=O)N2CCC[C@@]2(C)C(=O)N1)C(=O)[C@@]1(C)CO1 [compound 34, (3S,15aS)-15a-Methyl-N-((S)-4-methyl-1-((R)-2-methyloxiran-2-yl)-1-oxopentan-2-yl)-1,11-dioxotetradecahydropyrrolo[2,1-f][1]oxa[4,7]diazacyclotridecine-3-carboxamide] | > 10 | substantial decrease in the LMP2 inhibitory potency |  |
| CC(C)C[C@H](NC(=O)[C@@H]1COCCCCCC(=O)N2CC[C@H]2C(=O)N1)C(=O)[C@@]1(C)CO1 [compound 35, (10S,13S)-N-((S)-4-Methyl-1-((R)-2-methyloxiran-2-yl)-1-oxopentan-2-yl)-2,12-dioxo-8-oxa-1,11-diazabicyclo[11.2.0]pentadecane-10-carboxamide] | > 10 | LMP2 inhibitory potency similar to 21 |  |
| CC(C)C[C@H](NC(=O)[C@@H]1COCCCCCC(=O)N2CCCC[C@H]2C(=O)N1)C(=O)[C@@]1(C)CO1 [compound 36, (3S,16aS)-N-((S)-4-Methyl-1-((R)-2-methyloxiran-2-yl)-1-oxopentan-2-yl)-1,11-dioxotetradecahydro-2H-pyrido[2,1-f][1]oxa[4,7]diazacyclotridecine-3-carboxamide] | > 10 | substantial decrease in the LMP2 inhibitory potency |  |
